From PubChem
Hits are enriched below; roughly 3% of the tested compounds scored in any of these assays.
ROMK primary – modulators of human ROMK potassium channel. P48048. Tet-inducible ROMK, thallium flux fluorescence; actives lie on both sides. B-score at 10 µM. 2% of 130,000 active. AID 1918;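 active = signal ratio slope over the read window, or its plate-corrected B-score, at least 3 SD from the plate mean, either direction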;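 note: B-score of the F/F0 ratio slope over 7 to 12 s after thallium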
Target sequence (P48048 whole entry, looked up): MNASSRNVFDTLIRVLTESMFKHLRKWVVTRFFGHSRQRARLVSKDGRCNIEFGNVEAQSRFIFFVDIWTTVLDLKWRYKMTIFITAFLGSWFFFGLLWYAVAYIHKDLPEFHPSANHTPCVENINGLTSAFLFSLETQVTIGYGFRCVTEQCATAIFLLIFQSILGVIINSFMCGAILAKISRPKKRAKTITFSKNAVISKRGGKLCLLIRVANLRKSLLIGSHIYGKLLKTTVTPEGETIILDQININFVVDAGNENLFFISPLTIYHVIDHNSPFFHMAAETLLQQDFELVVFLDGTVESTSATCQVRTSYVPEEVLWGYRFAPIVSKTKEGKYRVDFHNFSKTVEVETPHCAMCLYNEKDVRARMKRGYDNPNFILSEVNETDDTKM
Rad51 HR inh – Rad51 (human) homologous recombination inhibition | 0.085% of 200,000 active | inhibition, % at 10 µM | hRad51 DNA strand exchange, fluorescence dequenching;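 active = inhibition above 40% at the single screening dose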;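 note: 0% = DMSO control wells and 100% = blanks with heterologous ssDNA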
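Test system: preformed human Rad51 ssDNA filaments; also added: Donor/quencher-labelled 47-bp dsDNA substrate; doses: 10 µM final, single point; times: 37 °C 15-min filament assembly, 30-min compound preincubation, 15-min exchange; detection: FRET fluorescence dequenching, excitation 485 nm, emission 520 nm; read-out basis: Fluorescence-based percent inhibition, control- and blank-normalised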
PKD1 inh – blocks activity of human protein kinase D1; Q15139; PKD1 kinase fluorescence polarization assay; inhibition, % (no concentration beside the values); 0.056% of 200,000 active; in the data active = inhibition above about 50%
KCC2 mod – KCC2 (human) Cl- transport modulation; KCC2 cells, thallium flux FluoZin-2 fluorescence; B-score of Tl+ flux slope (higher = more flux/activation; lower = inhibition) at 10 µM; 2.2% of 190,000 active;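 active = thallium flux slope and its plate-corrected score both differing from the plate sample mean at a set confidence after two filtering rounds, in either direction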;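 note: slope of fluorescence scaled to starting intensity during 10 to 20 s after thallium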
ROMK hit retest – confirmation of human ROMK potassium channel modulators; shares compounds with ROMK primary; 54% of 3,000 active; AID 1917; ROMK thallium flux, fluorescence ratio; active compounds read low; normalized thallium flux (F/F0 slope) at 10 µM;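 active = Flux at 10 µM at least 3 SD below or above vehicle control mean in one or both replicates; inconclusive = no clear call, values can overlap the other calls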
* = called active by the depositor; i = inactive; ? = inconclusive; · = not tested or not shown.

SMILES	ROMK primary	Rad51 HR inh	PKD1 inh	KCC2 mod	ROMK hit retest
CN(/N=C/c1cccnc1)c1cnn(-c2ccc(F)c(Cl)c2)c(=O)c1Cl	1.7*	-1	3	-0.022	0.089
CSC1=NC(C(Cl)(Cl)Cl)N=C(c2ccc(C)cc2)N1 (stereo not given)	2.7*	3	8	0.16	0.1*
CCn1c(=O)c(=O)[nH]c2cc(C(=O)NC3CCCc4ccccc43)ccc21 (stereo not given)	3.2*	1	-1	-2.3	0.083
CCOC(=O)CSc1n[nH]c(NC(C)=O)n1	1.7	·	-2	·	·
N#CC1=C(N)Oc2n[nH]c(-c3cccs3)c2C1c1ccco1 (stereo not given)	-3.5*	-10	-2	-1.6	0.053*
COc1ccc(NC(=O)NNC(=O)c2ccccc2-n2cccc2)cc1OC	-0.58	2	-5	-1.9	·
Cc1ccc(NC(=O)/C=C/c2ccco2)nc1	4.5*	11	-12	-0.39	0.09
CNc1ccccc1C(=O)OC	·	0	·	0.69	0.081
CC(Nc1cc(N2CCNCC2)ccc1[N+](=O)[O-])c1ccccc1 (stereo not given)	-3.2*	·	2	-0.74	0.053*
CC1CCC(C(C)C)C(OC(=O)C[n+]2cc(-c3ccc(Cl)cc3)n3c2CCC3)C1 (stereo not given)	-6.6*	·	·	-0.79	0.047*
c1ccc(Nc2ncnc3sc4c(c23)CCC4)cc1	·	2	5	-0.72	·
CCOCCCNC(=O)c1cc2sc(Cl)cc2n1CC	3.1*	1	-5	-0.0071	0.082
CN(/N=C/c1c[nH]c2ccccc12)c1cnn(-c2ccc(F)c(Cl)c2)c(=O)c1Cl	-1.4	-6	-7	0.019	·
O=C(N/N=C/c1sc2ccccc2c1O)c1ccccc1	·	-223	-10	i	·
O=C1OCC2=C1C(c1ccc(F)cc1)CC(=O)N2c1ccc(F)cc1 (stereo not given)	1.2	·	4	0.21	·
Cc1ccc(C)c(-n2c3nc(=O)[nH]c(=O)c-3cc3cc([N+](=O)[O-])ccc32)c1	·	·	0	-0.39	0.043*
NC(=O)c1nsc(C(=O)N(CC(=O)NC2CCCC2)Cc2ccc3c(c2)OCO3)c1N	0.67	3	2	0.011	·
CC(C)[C@H](NC(N)=O)C(=O)Nc1cccc(S(=O)(=O)N2CCOCC2)c1	·	-4	0	0.74	·
O=C(O)CCC(=O)Nc1ccc(N2CCCCCC2)cc1	5.1*	·	5	0.18	0.075
O=C(Nc1nc2cc3c(cc2s1)OCO3)C1=COCCO1	2.5*	-10	-3	0.045	0.08
CS(=O)(=O)N1CCC(Oc2ccccc2C(=O)N2CCNC(=O)C2)CC1	0.56	-2	9	-0.63	·
COc1ccc(CCN2C(=NC(C)=O)SC3CS(=O)(=O)CC32)cc1OC (stereo not given)	·	·	·	0.17	·
CCCCCC(=O)Nc1sc(C)c(C)c1C#N	·	12	-10	-0.5	·
O=C(Nc1cc(S(=O)(=O)N2CCOCC2)ccc1O)c1ccc(NS(=O)(=O)c2ccc(Cl)s2)cc1	-0.16	0	1	1.1	·
C/C(CCC(C)C)=N\NC(=O)COc1ccccc1-c1ccccc1	-1.5	3	-4	-0.69	·
SMILES	ROMK primary	Rad51 HR inh	PKD1 inh	KCC2 mod	ROMK hit retest
CC1Cc2ccccc2N1C(=O)c1ccc2snnc2c1 (stereo not given)	-0.88	1	-22	·	·
Oc1cc(Br)ccc1C=Nc1ccc(N2CCCCC2)cc1	·	-1	·	-1.1	0.046*
CC(=O)c1ccc(N2CCN(C(=O)c3cccc(Oc4ccccc4)c3)CC2)cc1	-2	-9	-3	-4	0.081
COCCNC(=S)N/N=C(\C)c1ccc(Cl)c(Cl)c1Cl	-0.057	-1	-2	3.2	·
Cc1[nH]n(-c2ccccc2)c(=O)c1C(C[N+](=O)[O-])c1ccc(Cl)cc1 (stereo not given)	-3*	-19	3	-0.0017	0.061*
COc1ccccc1C(=O)NCCNC(=O)c1ccco1	-0.35	-1	-1	1.9	0.076
O=C(CCc1ccccc1)N1CCN(c2ccc([N+](=O)[O-])cc2)CC1	-3.6*	·	2	-2	0.063*
S=C(Nc1ccccc1)N1CCN(C(=S)Nc2ccccc2)CC1	-13*	·	-6	0.078	0.087
N#C/C(=C/c1cc(Br)cs1)C(=O)NCC1CCCO1 (stereo not given)	·	3	2	-0.16	0.064*
CN(C)CCNC(NC(=O)c1cccs1)C(Cl)(Cl)Cl (stereo not given)	·	-2	-4	-0.67	·
COc1ccc(OCC(N)=O)cc1	·	·	2	·	0.084
O=C(Nc1ccccc1)c1ccccc1C(=O)N1CCCCC1	0.7	2	-1	0.5	·
O=C(Nc1nc(-c2cccc([N+](=O)[O-])c2)cs1)C(c1ccccc1)c1ccccc1	·	-1	-9	0.31	·
COc1ccc(C2C(C#N)=C(N)Oc3c2ccc2cccnc32)cc1OC (stereo not given)	6.7*	-97	-1	-0.21	0.077
OC(CNCCCCNCC(O)C(F)(F)F)C(F)(F)F (stereo not given)	2.7*	23	4	0.45	0.08
COc1ccccc1-c1cc(C(F)(F)F)nc(S(C)(=O)=O)n1	-3.9*	·	2	0.74	0.06*
CS(=O)(=O)c1cccc(NC(=O)C2CC2)c1	·	-4	-3	-1.1	·
COc1ccc(-n2cccc2/C=C2\C(=N)N3N=C(C(C)C)SC3=NC2=O)cc1	-1	-1	-6	2.2	·
CCCCN(C)C(=O)C1CCN(Cc2ccc(OCc3ccccc3)cc2)CC1	-4.4*	-2	-1	0.78	0.061*
O=C(O)c1ccc(COc2ccc(Cl)cc2)o1	·	-5	3	0.084	?
Cc1sc(NC(=O)CCCC(=O)O)c(C#N)c1C	·	-2	-1	0.21	0.077
CCCNC(=O)N1CCN(Cc2ccco2)CC1	0.61	·	0	·	·
CCN1CCN(Cc2c(O)ccc3c2O/C(=C\c2ccc(C)cc2)C3=O)CC1	-5.7*	-59	-5	0.073	0.04*
Cc1ccc(Cn2nnc3c(=O)n(CC(=O)OCc4ccccc4)cnc32)cc1	-0.73	3	-7	-1.8	·
COc1ccc2cc(C(=O)N/N=C/c3sc4ccccc4c3O)ccc2c1	-2.8*	-466	-23	i	0.048*
CC(=O)Cc1nsc(NC(=O)c2ccc(-c3cc(Cl)ccc3Cl)o2)n1	3.8*	6	-5	-1.5	0.089
CN(C)c1nc(N)c([N+](=O)[O-])c(NCCO)n1	-0.17	9	4	6	·
CC(C)c1cc(=O)n2[nH]c(N)nc2n1	0.65	-14	2	-0.079	·
O=C(CSc1nc2ccccc2n1CCc1ccccc1)N1CCOCC1	0.38	2	-5	0.44	·
